Reference: ChEMBL document CHEMBL5113533 (J Med Chem, 2022)
Calls of active or inactive are those of the source.

Key:
Type in all cases: functional, cell-based
THP-1 [1] = experiment: Antiinflammatory activity against LPS-stimulated human THP-1 cells assessed reduction in IL-1beta level pretreated at 5 uM for 1 hr followed by LPS stimulation and measured upto 24 hrs by ELISA analysis
How it was run: (§1)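 THP-1 cells pre-treated with compound for 1 h (5 μM or 1 μM, depending on the compound), then stimulated with 100 ng/mL LPS. Culture supernatant was taken at 24 h, and TNF-α, IL-6 or IL-1β was measured by sandwich ELISA at 450 nm with 540 nm correction; four biological replicates.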

THP-1 [2] = experiment: Antiinflammatory activity against LPS-stimulated human THP-1 cells assessed reduction in IL-6 level pretreated at 5 uM for 1 hr followed by LPS stimulation and measured upto 24 hrs by ELISA analysis; how it was run: as §1
THP-1 [3] = experiment: Antiinflammatory activity against LPS-stimulated human THP-1 cells assessed as blockage of inflammatory phenotype by measuring m/z ratio at 5 uM pretreated for 1 hr followed by LPS stimulation and measured upto 24 hrs
How it was run: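 THP-1 cells at 1 million/mL, pre-treated with compound at 5 μM for 1 h in technical triplicate, then 100 ng/mL LPS for 24 h. Pellets frozen on dry ice, thawed, washed in 100 mM Tris–HCl pH 7.5 at 4 °C. MALDI-TOF MS read-out is the normalized m/z 4964/4632 ratio, with a 40% cutoff used for hit calling; three biological replicates.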

THP-1 [4] = experiment: Antiinflammatory activity against LPS-stimulated human THP-1 cells assessed reduction in TNFalpha level pretreated at 5 uM for 1 hr followed by LPS stimulation and measured upto 24 hrs by ELISA analysis; how it was run: as §1

Measured: Activity

CCN1CCN(Cc2ccc(NC(=O)c3ccc(C)c(Oc4ccnc5[nH]ccc45)c3)cc2C(F)(F)F)CC1
active: all assays above

CC[C@@H]1C(=O)N(C)c2cnc(Nc3ccc(C(=O)NC4CCN(C)CC4)cc3OC)nc2N1C1CCCC1
active: all assays above
